Measurements taken from the EternaBench riboswitch data.

Test system: MS2 coat protein
Assay: apparent Kd, MS2 coat protein; higher = weaker binding; RNA-MaP array; FMN 200 µM where present
Method in brief: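 The apparent Kd is the median of filtered binding-curve fits, one per cluster, to green signal normalised to red-channel RNA signal and control-cluster median Fmax. The clusters were on Illumina sequencing chips, and stalled E. coli RNA polymerase had transcribed the designs on them. Titration used SNAP-549-labelled MS2 coat protein from 0.7 or 1.5 nM, doubling to 3 µM, without and then with constant ligand, in 100 mM Tris-HCl pH 7.5, 80 mM KCl, 4 mM MgCl2, BSA, DTT, yeast tRNA and Tween-20.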

[1] = designed as: ON switch for flavin mononucleotide, no ligand
[2] = ligand present: flavin mononucleotide, designed as: ON switch for flavin mononucleotide
[3] = designed as: OFF switch for flavin mononucleotide, no ligand
[4] = ligand present: flavin mononucleotide, designed as: OFF switch for flavin mononucleotide

Sequence	apparent Kd [1] [nM]	apparent Kd [2] [nM]	apparent Kd [3] [nM]	apparent Kd [4] [nM]
UUAACAUGAGGAUCACCCAUGUCGUGCUAGAUGAGUUCUGGUGAGGAUAUACAUGGUAAAGAACUGUAGAAGGCACUGGGUACA	309	336		
UUCUUACAUGAGGAUCACCCAUGUCAGGAUAUCUCCGCACUGCGCUUGCGCAGUGCAUAGAGAAGGGACAGGCU			55	50.2
GGGCUGUCAGGAUAUGGGCUCGGGCUCGAAAGGGCUCGGGCUCAGAAGGGACAUGAGGAUCACCCAUGUGGCUC			43.8	58
GCCUCAUAGUAGAAGGGACUUAGGCAGUUAAGCAUCAUGUCCAAUUAACAUGAGGAUCACCCAUGUCAGGAUAUACUAAGAGGC			8.03	25.1
AAAACAUGAGGAUCACCCAUGUAAUGAUCGGUUGAUGAAAGUGAGGAUAUACAAAAUUUUAUGGAGUAGAAGGCACUGGGUUCA	31.4	31.9		
CGCGUAUGAGGAUAUGCAUAAAAGGGUGCACUGAGUCUGAGACAUGAGGAUCACCCAUGUAGAAGGCGUGCGCU			12.9	16
UAUAAGCUAGGAUAUACUAACGAAACUAAUGCAUAUAUAUAACAUGAGGAUCACCCAUGUAGAAGGAGCAGAAU			25.5	23
UUGUUACAUGAGGAUCACCCAUGUGAGGAUAUGAGUCAGUCACGGUGACGUGGCUGACUCAGAAGGCACUAUGG			300	149
CAUUAAUUCAUUAUAGUAAUUAUACAGGAUAUGUUACAUGAGGAUCACCCAUGUAUUCAUGGUAAACAGAAGGGUAAUACUAGA			12.3	22.4
UAUAAUAUUAUAGGAUAUGGAUACGAUGCGUAUCCAGAAGGGUGAUUAUAAUAUAAUCUAUACAUGAGGAUCACCCAUGUUUAU	301	121		
ACUGGUCGAGGAUAUACGUGACGUGCUUCGGCACGAGGUCUACAUGAGGAUCACCCAUGUAGAAGGCGACCAGU			17	53.9
GUGUACGUAGGAUAUGCUGGAAUCUAGCGAAGCUAGGUUCCACAUGAGGAUCACCCAUGUAGAAGGGCGUACAC			182	47.1
CGAUGGCAUGUAGGAUAUCGAGCUCAAAGAGCUCGAGAAGGACAUGAGGAUCACCCAUGUGCACACAGACAGUGUGCGCUAUCG			37	181
GAGAAGUCAGGAUAUGCAUGGCGGGACUUGCGUCGUGGCGUGCAGAAGGGACAUGAGGAUCACCCAUGUGGAGU			163	235
UGAUCUAUGUAGAAGGCCCAUAUCUAUAUUUAGGGAGGAUAUACAUGAGGAUCACCCAUGUAUAGAGCUAGUGGACUAGUCACC			20.9	47.1
CCCGUGUGUUAAGGAUAUGGCAGGCGCGUUGAACCAGAAGGUAGCACAUGAGGAUCACCCAUGUGAAUGCUCGCGACUCGAGCG			43.6	18.2
AAUAUAAAAGAGCUGGAUAACUCGACAUGAGGAUCACCCAUGUAGGAUAUCAGCACGAUAAGUGCUGAGAAGGACAACCAGCUC			14.7	16.2
GUAGAGUAAGGAUAUUGUGAAUAGGAUAGAAUGGUUAGAAGCAAGAAGGUACAUGAGGAUCACCCAUGUAAUGU			22.5	23.6
GGUUGGCGAGGAUAUACAUGAGGAUCACCCAUGUGGUCCUGAGAUAGAAUAGACCUUUGUAGAAGGCGCGGGUC			172	136
CCUCAGUAAGGAUAUCAGCUUAUAAAGUUGGUAAUGAGAGCUGAGAAGGUACAUGAGGAUCACCCAUGUUAGUU			21.4	66.3
CAGUACUGAGGAUAUACAUGAGGAUCACCCAUGUGUUCCUUGUAGGAUAUGCGCAAAAGUAGAAGCCAGAAGGAGAUGUGCCUA			6.95	7.31
CCUAGUUGGUAAGGAUAUCCUACACUGUUCUGACCCGUGCAAGCUACAUGAGGAUCACCCAUGUGGGAGAAGGUGCGUCGACGC			24	24.9
AGAUACAACCAGAAGGACAUGAGGAUCACCCAUGUAGGAUAUGGGUUACACGUUCCUGUGAAUUGUAACGACGCUACGUAGAGU	178	15		
AAAGCACAUGAGGAUCACCCAUGUGGAAAUAACACAGGAUAUCUGGCCUAAGCUUAGGCGAGAGAAGGGUGACCUA	88.9	223		
GUCUUGAUAGGAUAUACAUGAGGAUCACCCAUGUCCCACCCGUUACCUCUGGCCCUAUGUAGAAGGAUCGUCUG			50.2	45.6
GACUGAUUGUAGAAGGUACUUAAUAAUAUUUAAUAACUCAUGUGACAUGAGGAUCACCCAUGUAGUAAGGAUAUACAUAUCUCA	211	79.5		
CAUCUGUCAGGAUAUAUGCGAGGGCCACGAAGCGGCCCUUCAUAGAAGGGACAUGAGGAUCACCCAUGUAGAUC			461	310
CGCACUGAUAGAGGAUAUGUUGUACAUGAGGAUCACCCAUGUGUUUUUGUAUCAAUAUUUGUGAAACAGAAGGCUAUUAGUGCG			7.58	5.65

Sequence	apparent Kd [1] [nM]	apparent Kd [2] [nM]	apparent Kd [3] [nM]	apparent Kd [4] [nM]
ACAUGAGGAUCACCCAUGUAACAUGUGAAUUAAUUCUUUAACAGAAGGCGAAUAUAUAACAUUGUCGAGGAUAUGUACUUAUGU			9.85	7.41
GGAGGAGGUGUAGGAUAUAUAGAGGAGGGAGGGAUAGAAGGACAUGAGGAUCACCCAUGUGAGGAGGAGGAGGGAGGGAGGAGG			13.4	11.9
AUCAGCUCGUCAGGAUAUACGUCACUGCGUCACCAGUGUGGUAAGAUCACAUGAGGAUCACCCAUGUAGAAGGGACGAGCUGAU			15.4	287
GUGACGAAUGUAGGAUAUGCUGAGGAAUACUCAGCAGAAGGACAUGAGGAUCACCCAUGUAAUCCUAAUAAUAAAUAACGUCAC			13	18.3
CGAUGACAAAGUCAUCGAAUACGAACAUGAGGAUCACCCAUGUAGGAUAUGCUACUCAAAGAGUAGCAGAAGGACAUGUGUCUU			31.4	154
CGAUAGGACAGAGGAUAUACACAUGAGGAUCACCCAUGUAAUUACAAUUCUUAAGAUUCUAACAUGUAGAAGGCUGUCCUAUCG			40.2	19.3
UGCAUCAAUGAAGGAUAUCUAUGUCCAACAUGAGGAUCACCCAUGUUGAGGAUUACCUAUGUGUAGGAGAAGGUCAAUAUAACU	6.67	6.12		
GGACGUCACAUUAACAUGAGGAUCACCCAUGUCUCUAGACAUGAGGAUAUGGAUCCUAAUUGGAUCCAGAAGGCAUGGACGUCC	1030	143		
GCCAUUGCAUGAGGAUAUGCUCCCGUUUCGGGAGCAGAAGGCAUGUCAUAAGACAUGAGGAUCACCCAUGUAGUUAAGAUGGCA	398	15.2		
AAAGAGCGAGGAUAUACGUAUCGGUGCGGCCAGCCGAUGUGACAUGAGGAUCACCCAUGUAGAAGGCGCAGAAA			26.9	35.4
UUAGAAUUUGCAGGAUAUUGUAUUUUAUUACAUCAAGAAGGGCAUUACAUGAGGAUCACCCAUGUUAACAUGGUUAUAAAUUUU			94.8	29.5
UUUUUACGAGGAUAUCGUUUUUUUCACAUGAGGAUCACCCAUGUUGUUUAUGUUUCGUUUCGAGAAGGCGUUUGUU			28.2	22.1
CAACUGUGAGGAUAUGGUGAGUAGUGCCUGAGCGCUGCUCACCAGAAGGCACAUGAGGAUCACCCAUGUAUAAC			42.9	176
UUUACGAAAGUCGAACGAUGUAGCAGAAGGACAUGAGGAUCACCCAUGUCAGCUGUAACAGCCAUGUAGGAUAUGCUACAUAAA			5.78	5.92
GGACGUCACAUGAACAUGAGGAUCACCCAUGUAAAUUCUCAUGAGGAUAUGGAACCUAAUUGGUUCCAGAAGGCAUGGACGUCC	1270	381		
AGGUACAUGAGGAUCACCCAUGUAAGAGACCUCAUGCGAUGUAGAAGGAUAAUCCGAGAAGAGGUAUAGGAUAUACAUGAGAAA			177	149
UACUAUAAGGAGGAUAUCGUAUCGGAAACGAUACGAGAAGGCUUAACAUGAGGAUCACCCAUGUUCUUCAAUAA			16.6	18.3
GGACAUGUACAGAAGGGCAAUUUAUUUAUUGAUUAUUUAGUUCUGUAUUGCAGGAUAUGUAAAACAUGAGGAUCACCCAUGUCC	73.5	56.4		
GCGUUGAACGAGAAGGCCAAUACAUGAGGAUCACCCAUGUUUAGAUGUUUUGGAGGAUAUCGUACGUAUUCAAUAUUGCAACGC			10.9	9.94
GGAUAGGACAGAGGAUAUACGUGCUAGAGAUACUAGCAAAAUUUCCUAACAUGAGGAUCACCCAUGUAGAAGGCUGUCCUAUCG			6.61	13.3
AUCAGUCCGUAGAAGGGUGACAUGAGGAUCACCCAUGUGCCGUGUGCAUUUAUGCCUCCACGGCCACAGGAUAUACGGAGUCGA	89	22.6		
AAGAAGUCAGGAUAUGCAUGGCGGGACUUGCGUCGUGGCGUGCAGAAGGGACAUGAGGAUCACCCAUGUGGAGC			107	161
CGCUCAAUUACUUUGAAUAGAAUCAGAAGGCGUUACAUGAGGAUCACCCAUGUUAUGAUGUGUAACGAGGAUAUGAAUUGAGCG			38.2	208
GUGUGAUUAAGAGGAUAUAUACAACAUGAGGAUCACCCAUGUACCCGUGUAGUAGAAGGUUUGUUUUUAUAUAAUAUUAUAAUU	29.9	24.8		
GUAACAUGAGGAUCACCCAUGUCGUGCUAGAUGAGUUCUGGUGAGGAUAUACAUGGUAAAUAACUGUAGAAGGCGCUGGGUACA	132	105		
AUAAAACAUGAGGAUCACCCAUGUAAGGAUAUGCGAAAAUAAAAUAAAAUAAAAUAAAGCAGAAGGUACAAAAA			51	59.6
AAAAGCUCAGGAUAUACGGUCUGUUGUUGAAAAAGUAAAAAACAUGAGGAUCACCCAUGUAGAAGGGAGCGAAA			67.3	159
